# According to ChEMBL document CHEMBL1129609, “Synthesis and antiviral activity evaluation of some new aminoadamantane derivatives. 2” (1996):
# Assays:
# HEF [1] = assay: Effects on cell morphology of HEF cell lines.; type: functional; conditions: Homo sapiens
# Outline: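 Human embryonic skin-muscle fibroblasts were examined under the microscope for changes in normal cell morphology. The value is the minimum concentration causing a microscopically detectable alteration, averaged from at least two separate experiments.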
# [2] = test system: Human immunodeficiency virus 2; assay: Antiviral activity against HIV-2 virus infected CEM cell lines.; type: functional, CCRF-CEM
# Influenza B virus = assay: Antiviral activity against influenza B virus infected MDCK cell lines.; type: functional
# Human alphaherpesvirus 1 [3] = assay: Antiviral activity against HSV-1 virus infected HEF cell lines.; type: functional
# Outline: (§1)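 Human embryonic fibroblasts, from embryonic lung or embryonic skin-muscle, infected with the virus. Endpoint is the minimum inhibitory concentration that reduces virus-induced cytopathicity by 50%. Values are averages of at least two separate experiments.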
# HEL [4] = assay: Inhibition of HEL cell proliferation.; type: functional; conditions: Homo sapiens
# Outline: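 Human embryonic lung fibroblasts were used for the proliferation assay. The value is the concentration that reduces cell proliferation by 50%, averaged from at least two separate experiments.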
# [5] = test system: Vesicular stomatitis virus; assay: Antiviral activity against vesicular stomatitis virus infected HeLa cell lines.; type: functional
# Outline: (§2)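 Vero (African green monkey kidney), HeLa (human epithelial) or HEL (human embryonic lung) cell monolayers infected with the virus. Readout is the minimum inhibitory concentration that reduces virus-induced cytopathicity by 50%. Values are averages of at least two separate experiments.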
# MDCK [6] = assay: Antiviral activity tested against influenza A,H1N1 virus infected MDCK cell lines.; type: functional; conditions: Canis lupus familiaris
# CCRF-CEM [7] = assay: Cytotoxicity against CEM cell lines.; type: functional; conditions: Homo sapiens
# Human alphaherpesvirus 1 [8] = assay: Antiviral activity against TK-HSV-1 virus infected HEF cell lines.; type: functional; outline: as §1
# Vero [9] = assay: Effects on cell morphology of Vero cell lines.; type: functional; conditions: Chlorocebus sabaeus
# Outline: (§3)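 HeLa (human epithelial) or Vero (African green monkey kidney) cells were examined under the microscope for changes in normal morphology. The value is the minimum concentration causing a detectable alteration, averaged from at least two separate experiments.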
# Enterovirus C = assay: Antiviral activity against polio 1 virus infected HeLa cell lines.; type: functional; outline: as §2
# [10] = test system: Mammalian orthoreovirus 1; assay: Antiviral activity against Reo 1 virus infected vero cell lines.; type: functional; outline: as §2
# Coxsackievirus B4 [11] = assay: Antiviral activity against Coxsackie B4 virus infected vero cell lines.; type: functional; conditions: Enterovirus B; outline: as §2
# Human betaherpesvirus 5 = assay: Antiviral activity against HCMV virus infected HEL cell lines.; type: functional; outline: as §2
# Semliki Forest virus = assay: Antiviral activity against Semliki forest virus infected Vero cell lines.; type: functional; outline: as §2
# Sindbis virus = assay: Antiviral activity against sindbis virus infected Vero cell lines.; type: functional; outline: as §2
# [12] = Antiviral activity against influenza A,H2N2 virus infected MDCK cell lines.; type: functional
# [13] = Antiviral activity against influenza A,H3N2 virus infected MDCK cell lines.; type: functional
# [14] = test system: Vesicular stomatitis virus; assay: Antiviral activity against vesicular stomatitis virus infected HEF cell lines.; type: functional; outline: as §1
# Human alphaherpesvirus 2 = assay: Antiviral activity against HSV-2 virus infected HEF cell lines.; type: functional; outline: as §1
# Coxsackievirus B4 [15] = assay: Antiviral activity against Coxsackie B4 virus infected HeLa cell lines.; type: functional; conditions: Enterovirus B; outline: as §2
# Human respirovirus 3 = assay: Antiviral activity against parainfluenza 3 virus infected Vero cell lines.; type: functional; outline: as §2
# Human alphaherpesvirus 3 [16] = assay: Antiviral activity against TK+VZV virus infected HEL cell lines.; type: functional; outline: as §2
# Vaccinia virus = assay: Antiviral activity against vaccinia virus infected HEF cell lines.; type: functional; conditions: Orthopoxvirus vaccinia; outline: as §1
# Human alphaherpesvirus 3 [17] = assay: Antiviral activity against TK-VZV virus infected HEL cell lines.; type: functional; outline: as §2
# MDCK [18] = assay: Antiviral activity of compound was tested against morphology virus infected MDCK cell lines.; type: functional; conditions: Canis lupus familiaris
# [19] = test system: Human immunodeficiency virus 1; assay: Antiviral activity against HIV-1 virus infected CEM cell lines.; type: functional, CCRF-CEM
# HeLa [20] = assay: Effects on cell morphology of HeLa cell lines.; type: functional; conditions: Homo sapiens; outline: as §3
# HEF [21] = assay: Antiviral activity of compound was tested against TK-HSV-1 virus infected HEF cell lines.; type: functional; conditions: Homo sapiens; outline: as §1
# MDCK [22] = assay: Antiviral activity of compound was tested against influenza […] virus infected MDCK cell lines; type: functional; conditions: Canis lupus familiaris
# HEL [23] = assay: Antiviral activity of compound was tested against proliferation virus infected HEL cell lines.; type: functional; conditions: Homo sapiens
# HEL [24] = assay: Antiviral activity of compound was tested against HCMV virus infected HEL cell lines.; type: functional; conditions: Homo sapiens; outline: as §2
# HeLa [25] = assay: Antiviral activity of compound was tested against polio-1 virus infected HeLa cell lines.; type: functional; conditions: Homo sapiens; outline: as §2
# HEL [26] = assay: Antiviral activity of compound was tested against TK+VZV virus infected HEL cell lines.; type: functional; conditions: Homo sapiens; outline: as §2
# CCRF-CEM [27] = assay: Antiviral activity of compound was tested against HIV-1 virus infected CEM cell lines.; type: functional; conditions: Homo sapiens
# Vero [28] = assay: Antiviral activity of compound was tested against reo1 virus infected vero cell lines.; type: functional; conditions: Chlorocebus sabaeus; outline: as §2
# HeLa [29] = assay: Antiviral activity of compound was tested against Coxsackie B4 virus infected HeLa cell lines.; type: functional; conditions: Homo sapiens; outline: as §2
# HEL [30] = assay: Antiviral activity of compound was tested against TK-VZV virus infected HEL cell lines.; type: functional; conditions: Homo sapiens; outline: as §2
# Vero [31] = assay: Antiviral activity of compound were tested against semliki forest virus infected vero cell lines.; type: functional; conditions: Chlorocebus sabaeus; outline: as §2
# HEF [32] = assay: Antiviral activity of compound was tested against HSV-2 virus infected HEF cell lines.; type: functional; conditions: Homo sapiens; outline: as §1
# HeLa [33] = assay: Antiviral activity of compound was tested against morphology virus infected HeLa cell lines.; type: functional; conditions: Homo sapiens
# Vero [34] = assay: Antiviral activity of compound was tested against Coxsackie B4 virus infected vero cell lines.; type: functional; conditions: Chlorocebus sabaeus; outline: as §2
# HEF [35] = assay: Antiviral activity of compound was tested against vaccinia virus infected HEF cell lines.; type: functional; conditions: Homo sapiens; outline: as §1
# CCRF-CEM [36] = assay: Antiviral activity of compound was tested against viability virus infected CEM cell lines.; type: functional; conditions: Homo sapiens
# MDCK [37] = assay: Antiviral activity of compound was tested against influenza A,H3N2 virus infected MDCK cell lines.; type: functional; conditions: Canis lupus familiaris
# Vero [38] = assay: Antiviral activity of compound was tested against sindbis virus infected vero cell lines.; type: functional; conditions: Chlorocebus sabaeus; outline: as §2
# Vero [39] = assay: Antiviral activity of compound was tested against morphology virus infected Vero cell lines.; type: functional; conditions: Chlorocebus sabaeus
# Vero [40] = assay: Antiviral activity of compound was tested against parainfluenza 3,[…] virus infected Vero cell lines.; type: functional; conditions: Chlorocebus sabaeus; outline: as §2
# CCRF-CEM [41] = assay: Antiviral activity of compound were tested against HIV-2 virus infected CEM cell lines.; type: functional; conditions: Homo sapiens
# HEF [42] = assay: Antiviral activity of compound was tested against morphology virus infected HEF cell lines.; type: functional; conditions: Homo sapiens
# MDCK [43] = assay: Antiviral activity of compound was tested against morphology virus infec+ted MDCK cell lines.; type: functional; conditions: Canis lupus familiaris
compound,measurement,setting,value
C1CNC(C23CC4CC(CC(C4)C2)C3)C1 (centres undefined),MIC50,HEF [1],100 µg/mL
same,MIC50,[2],> 40 µg/mL
same,MIC50,Influenza B virus,12 µg/mL
same,MIC50,Human alphaherpesvirus 1 [3],> 40 µg/mL
same,MIC50,HEL [4],> 50 µg/mL
same,MIC50,[5],> 100 µg/mL
same,MIC50,MDCK [6],15.8 µg/mL
same,MIC50,CCRF-CEM [7],56 µg/mL
same,MIC50,Human alphaherpesvirus 1 [8],> 40 µg/mL
same,MIC50,Vero [9],400 µg/mL
same,MIC50,Enterovirus C,> 100 µg/mL
same,MIC50,[10],> 200 µg/mL
same,MIC50,Coxsackievirus B4 [11],> 200 µg/mL
same,MIC50,Human betaherpesvirus 5,> 50 µg/mL
same,MIC50,Semliki Forest virus,> 200 µg/mL
same,MIC50,Sindbis virus,> 200 µg/mL
same,MIC50,[12],0.6 µg/mL
same,MIC50,[13],12.4 µg/mL
same,MIC50,[14],> 40 µg/mL
same,MIC50,Human alphaherpesvirus 2,> 40 µg/mL
same,MIC50,Coxsackievirus B4 [15],> 100 µg/mL
same,MIC50,Human respirovirus 3,> 200 µg/mL
same,MIC50,Human alphaherpesvirus 3 [16],> 50 µg/mL
same,MIC50,Vaccinia virus,> 40 µg/mL
same,MIC50,Human alphaherpesvirus 3 [17],> 50 µg/mL
same,MIC50,MDCK [18],250 µg/mL
same,MIC50,[19],> 40 µg/mL
same,MIC50,HeLa [20],> 200 µg/mL
CCN1CCOCC12C1CC3CC(C1)CC2C3 (centres undefined),MIC50,HEF [21],> 400 µg/mL
same,MIC50,MDCK [22],> 80 µg/mL
same,MIC50,HEL [23],> 50 µg/mL
same,MIC50,Human alphaherpesvirus 1 [3],> 400 µg/mL
same,MIC50,[5],> 400 µg/mL
same,MIC50,HEL [24],> 50 µg/mL
same,MIC50,MDCK [6],> 10 µg/mL
same,MIC50,HeLa [25],> 400 µg/mL
same,MIC50,HEL [26],> 50 µg/mL
same,MIC50,CCRF-CEM [27],158 µg/mL
same,MIC50,Vero [28],> 400 µg/mL
same,MIC50,HeLa [29],> 400 µg/mL
same,MIC50,HEL [30],> 50 µg/mL
same,MIC50,Vero [31],> 400 µg/mL
same,MIC50,HEF [32],> 400 µg/mL
same,MIC50,HeLa [33],> 400 µg/mL
same,MIC50,[12],10.5 µg/mL
same,MIC50,Vero [34],> 400 µg/mL
same,MIC50,[14],> 400 µg/mL
same,MIC50,HEF [35],> 400 µg/mL
same,MIC50,CCRF-CEM [36],> 200 µg/mL
same,MIC50,MDCK [37],> 57 µg/mL
same,MIC50,Vero [38],> 400 µg/mL
same,MIC50,Vero [39],> 400 µg/mL
same,MIC50,Vero [40],> 400 µg/mL
same,MIC50,CCRF-CEM [41],> 200 µg/mL
same,MIC50,MDCK [18],> 250 µg/mL
same,MIC50,HEF [42],> 400 µg/mL
C1CCC2(NC1)C1CC3CC(C1)CC2C3 (centres undefined),MIC50,HEF [1],400 µg/mL
same,MIC50,[2],> 40 µg/mL
same,MIC50,Influenza B virus,60 µg/mL
same,MIC50,Human alphaherpesvirus 1 [3],100 µg/mL
same,MIC50,HEL [4],> 50 µg/mL
same,MIC50,[5],> 400 µg/mL
same,MIC50,MDCK [6],> 35 µg/mL
same,MIC50,CCRF-CEM [7],93 µg/mL
same,MIC50,Human alphaherpesvirus 1 [8],> 200 µg/mL
same,MIC50,Vero [9],> 400 µg/mL
same,MIC50,Enterovirus C,> 400 µg/mL
same,MIC50,[10],> 400 µg/mL
same,MIC50,Coxsackievirus B4 [11],> 400 µg/mL
same,MIC50,Human betaherpesvirus 5,> 50 µg/mL
same,MIC50,Semliki Forest virus,> 400 µg/mL
same,MIC50,Sindbis virus,> 400 µg/mL
same,MIC50,[12],0.24 µg/mL
same,MIC50,[13],43 µg/mL
same,MIC50,[14],> 200 µg/mL
same,MIC50,Human alphaherpesvirus 2,> 200 µg/mL
same,MIC50,Coxsackievirus B4 [15],> 400 µg/mL
same,MIC50,Human respirovirus 3,> 400 µg/mL
same,MIC50,Human alphaherpesvirus 3 [16],> 50 µg/mL
same,MIC50,Vaccinia virus,> 200 µg/mL
same,MIC50,Human alphaherpesvirus 3 [17],> 50 µg/mL
same,MIC50,[19],> 40 µg/mL
same,MIC50,MDCK [43],> 250 µg/mL
same,MIC50,HeLa [20],> 400 µg/mL
